Values after ≈ are worked out from the molar mass of the structure shown. Some results are limits rather than exact numbers.

The values below come from ChEMBL document CHEMBL1158803, “Xanthone and sesquiterpene derivatives from the fruits of Garcinia scortechinii” (2005).

This assay concerns Staphylococcus aureus. Description: Antibacterial activity against methicillin-resistant Staphylococcus aureus after 18 hrs by agar microdilution method. It is filed as functional. A digest of the protocol:
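Agar microdilution; compounds in DMSO, serial 2-fold dilutions mixed 1:100 into melted Mueller-Hinton agar, final 128 to 0.03 µg/mL. Clinical MRSA isolate (Songklanakarin Hospital) inoculum spotted on agar wells, incubated 35 °C for 18 h. MIC taken as lowest concentration inhibiting visible growth. Vancomycin positive control; DMSO-agar growth control.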
`CO[C@]12C=C3C(=O)c4c(O)c(CC=C(C)C)c5c(c4O[C@]34[C@H](C1)[C@](C)(CO)O[C@]4(CC=C(C)C)C2=O)C(C)(C)[C@@H](C)O5`: the MIC – broadly, the lowest concentration that inhibits growth of the organism – was above 221 µM.
`CO[C@H]1[C@@H]2C(=O)c3c(O)c(CC=C(C)C)c4c(c3O[C@]23[C@@H]2C[C@@]1(OC)C(=O)[C@@]3(C/C=C(\C)C=O)OC2(C)C)C(C)(C)[C@@H](C)O4` [SCORTECHINONE T] came in with an MIC above 105 µM.
The compound `C=C(C)C(O)Cc1c(O)c2c(c3c1O[C@H](C)C3(C)C)O[C@@]13C(=C[C@@]4(OC)C[C@@H]1C(C)(C)O[C@]3(C/C=C(/C)C(=O)O)C4=O)C2=O` (stereo partly specified) [SCORTECHINONE R] returned a minimum inhibitory concentration (MIC) above 210 µM.
Take `COC1Cc2c(oc3c(CC=C(C)C)c4c(c(O)c3c2=O)C(C)(C)C(C)O4)C2=C1[C@@](C/C=C(\C)C(=O)O)(C(=O)O)OC2(C)C` (stereo partly specified) [SCORTECHINONE X]: the MIC was above 210 µM.
In the case of `CN[C@H](CC(C)C)C(=O)N[C@H]1C(=O)N[C@@H](CC(N)=O)C(=O)N[C@H]2C(=O)N[C@H]3C(=O)N[C@H](C(=O)N[C@H](C(=O)O)c4cc(O)cc(O)c4-c4cc3ccc4O)[C@H](O)c3ccc(c(Cl)c3)Oc3cc2cc(c3O[C@@H]2O[C@H](CO)[C@@H](O)[C@H](O)[C@H]2O[C@H]2C[C@](C)(N)[C@H](O)[C@H](C)O2)Oc2ccc(cc2Cl)[C@H]1O` [VANCOMYCIN] it was 1.38 µM (≈ 2 µg/mL); in that of `C=C(C)C(O)Cc1c(O)c2c(c3c1O[C@H](C)C3(C)C)O[C@@]13[C@@H]4C[C@@](OC)(C(=O)[C@@]1(C/C=C(/C)C(=O)O)OC4(C)C)[C@@H](OC)[C@@H]3C2=O` (stereo partly specified) [SCORTECHINONE S], 100 µM (≈ 64.1 µg/mL).
`CC(C)=CCc1c2c(c3oc4c(C(C)(C)O)cc(O)cc4c(=O)c3c1O)C(C)(C)[C@@H](C)O2` [SCORTECHINONE U] showed an MIC above 292 µM.
For the compound `COc1cc2c(=O)c3c(O)c4c(c(CC=C(C)C)c3oc2c2c1[C@@](C/C=C(\C)C(=O)O)(C(=O)O)OC2(C)C)OC(C)C4(C)C` (stereo partly specified) [SCORTECHINONE W], the MIC was found to be 52.8 µM (≈ 32 µg/mL).
Under `COc1cc2c(=O)c3c(O)c(CC=C(C)C)c4c(c3oc2c2c1[C@@](C/C=C(\C)C(=O)O)(C(=O)O)OC2(C)C)C(C)(C)[C@@H](C)O4` [SCORTECHINONE V] stands 106 µM (≈ 64.3 µg/mL).
`CO[C@]12C=C3C(=O)c4c(O)c(CC=C(C)C)c5c(c4O[C@]34[C@H](C1)C(C)(C)O[C@]4(C/C=C(/C)C(=O)O)C2=O)C(C)(C)[C@H](C)O5` [SCORTECHINONE B] displayed a minimal inhibitory concentration (MIC) of 3.38 µM (≈ 2 µg/mL).
For the compound `CO[C@H]1[C@@H]2C(=O)c3c(O)c(CC=C(C)C)c4c(c3O[C@]23[C@@H]2C[C@@]1(OC)C(=O)[C@@]3(C/C=C(/C)C(=O)O)OC2(C)C)C(C)(C)[C@@H](C)O4` [SCORTECHINONE I], 12.8 µM (≈ 8 µg/mL) was the least that counted as inhibitory (MIC).
